Hits are enriched below; roughly 0.79% of the tested compounds scored in any of these assays.
mIAP act – activators of mouse IAP, primary screen, biochemical, luminescence, uHTS; activation factor at 10 µM; 330,000 tested, 0.24% active; intestinal alkaline phosphatase [Mus musculus]; muIAP, CDP-Star luminescence, 30 min; hits give high values; 1 = vehicle-only enzyme signal, 0 = enzyme-free wells;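 active = activation factor of at least 2 at 20 µM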
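System: Mouse IAP enzyme | Also added: CDP-Star substrate | Dosing: Compounds dispensed in DMSO | Schedule: 30 min enzyme-substrate-compound incubation at room temperature | Technique: Chemiluminescence readout | Control set: DMSO-only wells and no-enzyme negative control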
hIAP block – human IAP inhibitors, primary screen, biochemical, luminescence, uHTS | Intestinal-type alkaline phosphatase (Homo sapiens), P09923 | purified IAP, CDP-Star luminescence, 30 min | inhibition, % at 10 µM | 330,000 tested, 0.12% active | AID 2544, 2010;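 active = inhibition reaching a set limit with compound at 10 µM in the primary screen, cut at about 35% in these data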;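 also: plate controls were DMSO wells with enzyme for no effect and no-enzyme buffer wells for full effect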
Target sequence (P09923 whole entry, looked up): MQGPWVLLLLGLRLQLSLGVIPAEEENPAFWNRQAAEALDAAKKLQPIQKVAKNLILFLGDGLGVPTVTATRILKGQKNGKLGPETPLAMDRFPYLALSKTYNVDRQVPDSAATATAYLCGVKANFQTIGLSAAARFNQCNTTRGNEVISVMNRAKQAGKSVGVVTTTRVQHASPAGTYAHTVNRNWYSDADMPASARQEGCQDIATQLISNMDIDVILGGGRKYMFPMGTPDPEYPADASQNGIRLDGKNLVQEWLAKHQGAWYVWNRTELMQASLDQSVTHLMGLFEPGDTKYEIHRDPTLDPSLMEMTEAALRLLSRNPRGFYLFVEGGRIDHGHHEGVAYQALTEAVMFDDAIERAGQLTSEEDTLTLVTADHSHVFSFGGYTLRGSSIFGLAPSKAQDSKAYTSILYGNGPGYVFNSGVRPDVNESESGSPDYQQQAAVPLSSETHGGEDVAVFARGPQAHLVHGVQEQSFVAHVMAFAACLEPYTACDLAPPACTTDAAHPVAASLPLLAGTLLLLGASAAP
bIAP activator – bovine intestinal alkaline phosphatase activators, primary screen, biochemical, bovine IAP, CDP-star luminescence; 200,000 tested, 0.17% active; purified bovine IAP, 30 min; hits give high values; fold of DMSO-control signal, blank-subtracted; activation factor at 20 µM; alkaline phosphatase, intestinal [Bos taurus];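 active = activation factor of 2 or more at 20 µM, a signal rise over negative controls twice the positive control's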
mIAP inh – inhibitors of mouse IAP, primary screen, biochemical, luminescence, uHTS; intestinal alkaline phosphatase [Mus musculus]; purified mouse IAP, CDP-Star luminescence, 30 min; inhibition, % at 10 µM; 330,000 tested, 0.2% active; AID 2806, 2010;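 active = inhibition of at least 40% at 10 µM in the primary screen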;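 also: plate controls were DMSO with enzyme for no effect and no enzyme wells for full effect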
bIAP inh – bovine intestinal alkaline phosphatase inhibitors, primary screen, selectivity assay for TNAP inhibitor project, biochemical, bovine IAP, CDP-star luminescence | alkaline phosphatase, intestinal [Bos taurus] | purified bovine IAP, 30 min | inhibition, % at 20 µM | 190,000 tested, under 10 active | AID 1019, 2008;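 active = over 50% inhibition of intestinal alkaline phosphatase at 20 µM in the single-dose screen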
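System: purified bovine intestinal alkaline phosphatase (IAP) enzyme; Input: IAP diluted 1/65,000,000 in the well; Measured by: CDP-star luminescence signal; Compound dosing: 20 µM single dose; Incubation: 30 min reaction at room temperature.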
hIAP activ – human IAP activators, primary screen, biochemical, luminescence, uHTS; Intestinal-type alkaline phosphatase (Homo sapiens), P09923; purified human IAP, CDP-Star luminescence, 30 min; hits give high values; 1 = vehicle-only enzyme, 0 = enzyme-free background; activation factor at 10 µM; 330,000 tested, 0.16% active; AID 2524, 2010;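 active = activation factor of the enzyme at least 2-fold when tested at 20 µM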
hIAP act confirm – human IAP activators, confirmation, biochemical, luminescence, single concentration, uHTS hits. 880 tested, 10% active. shares compounds with hIAP activ. activation (%Activity, negative = activation), % at 8.3 µM. purified IAP, CDP-Star luminescence, 30 min; hits give low values;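 active = at least twofold enzyme activation in any of six single-dose repeats, which the averaged readout prints as negative percent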
Numbers without * were called inactive.

`C[C@@H](NC(=O)c1[nH]cnc1C(=O)Nc1ccon1)c1ccccc1` gave mIAP act 0.864, hIAP block -107.0, mIAP inh 13.6, hIAP activ 2.07* and hIAP act confirm -80.0*.
Screening Cc1ccc(-n2ncc3c(NNC(=O)c4ccco4)ncnc32)cc1Cl returned mIAP act 0.965, hIAP block -193.4, mIAP inh 3.5, hIAP activ 2.93* and hIAP act confirm -57.3.
Screening Cc1ccc(-c2cc(C(=O)N/N=C/c3ccccc3O)n[nH]2)o1 returned mIAP act 0.844, hIAP block -214.1, mIAP inh 15.6, hIAP activ 3.14* and hIAP act confirm 39.3.
C#CC(CC)(CC)NC(=O)Nc1ccccc1C(=O)OC was read as mIAP act 0.882, hIAP block 38.6*, bIAP activator 1.1, mIAP inh 11.8, bIAP inh -5.7, hIAP activ 0.614 and hIAP act confirm -4.3.
CSc1ccccc1NC(=O)c1csc(C)c1 was read as mIAP act 0.999, hIAP block 35.1*, mIAP inh 0.1, hIAP activ 0.649 and hIAP act confirm -54.9.
For Cc1cccn2c(=O)c3cc(C(=O)NC4CCCC4)c(=N)n(C4CCCCC4)c3nc12 the results were mIAP act 1.08, hIAP block 35.7*, mIAP inh -8.4, hIAP activ 0.643 and hIAP act confirm -122.2*.
For CCOc1cccc(OCCOCCOc2ccccc2C(C)=O)c1 the results were mIAP act 1.07, hIAP block -124.2, bIAP activator 0.9, mIAP inh -6.6, bIAP inh 8.8, hIAP activ 2.24* and hIAP act confirm -219.0*.
Screening Cc1nn2c(C(F)(F)F)cc(-c3ccc(Cl)cc3)nc2c1C(=O)N1CCOCC1 returned mIAP act 1.02, hIAP block -177.1, bIAP activator 0.9, mIAP inh -1.6, bIAP inh 8.1, hIAP activ 2.77* and hIAP act confirm 7.6.
Screening CC(C)(C)NC(=O)C12CCC(C)(c3nc4ccccc4nc31)C2(C)C (stereo not given) returned mIAP act 0.996, hIAP block 2.9, bIAP activator 1, mIAP inh 0.4, bIAP inh 1.5 and hIAP activ 0.971.
`O=C(CN1CCN(S(=O)(=O)/C=C/c2ccccc2)CC1)Nc1ccccc1N1CCOCC1` gave mIAP act 1.09, hIAP block -1.5, mIAP inh -8.8 and hIAP activ 1.01.
COc1ccc(OC[C@@H](O)CNC(=O)c2cccc3c2C(=O)c2ccc(-c4ccc(F)cc4OCc4ccccc4)cc2S3(=O)=O)cc1 was read as mIAP act 0.973, hIAP block -12.1, mIAP inh 2.7 and hIAP activ 1.12.
For CC(C)CC(=O)NC(=S)Nc1ccccc1C(=O)Nc1ccccc1 the results were mIAP act 0.682, hIAP block -170.2, bIAP activator 1.1, mIAP inh 31.8, bIAP inh -10.0, hIAP activ 2.7* and hIAP act confirm 21.2.
For CC(=O)NNc1ncnc2c1cnn2-c1ccc(C)c(C)c1 the results were mIAP act 0.855, hIAP block -147.7, bIAP activator 1.5, mIAP inh 14.5, bIAP inh -48.8, hIAP activ 2.48* and hIAP act confirm -77.6.
For CC(C)CCN1CCC(n2nccc2NC(=O)C2CCOC2)CC1 (stereo not given) the results were mIAP act 1, hIAP block -12.3, mIAP inh -0.2 and hIAP activ 1.12.
`CC(C)Cn1c(N)c(C(=O)COC(=O)c2ccncc2)c(=O)n(C)c1=O` gave mIAP act 1.12, hIAP block -26.7, bIAP activator 1.1, mIAP inh -11.9, bIAP inh -7.8 and hIAP activ 1.27.
Screening Fc1ccc(N2N=C(c3cccs3)CC2c2ccccc2)cc1 (stereo not given) returned mIAP act 1.8, hIAP block -0.9, bIAP activator 1.3, mIAP inh -80.1, bIAP inh -33.8 and hIAP activ 1.01.
Screening CCOC(=O)C1=CSC2=NS(=O)(=O)CCN12 returned mIAP act 0.98, hIAP block -5.0, bIAP activator 1, mIAP inh 2.0, bIAP inh 2.6 and hIAP activ 1.05.
For O=S(=O)(c1ccc(OCc2ccc(Br)cc2)cc1)N1CCOCC1 the results were mIAP act 1.06, hIAP block 0.6, mIAP inh -5.9 and hIAP activ 0.994.
`N#C/C(=C\c1ccc(-c2cccc([N+](=O)[O-])c2)o1)C(=O)Nc1nc(-c2cccs2)cs1` gave mIAP act 0.723, hIAP block 46.8*, mIAP inh 27.7, hIAP activ 0.532 and hIAP act confirm -64.4.
For CCCCCn1nc(C(=O)OCc2nc(N)nc(Nc3ccccc3)n2)c2ccccc2c1=O the results were mIAP act 0.98, hIAP block -9.5, mIAP inh 2.0 and hIAP activ 1.09.
Screening Cc1cc(N2Cc3ccccc3C2)ccc1C=O returned mIAP act 0.923, hIAP block 14.5, mIAP inh 7.7 and hIAP activ 0.855.
O=C(NCCCN1CCOCC1)C(=O)N/N=C/c1ccccc1O was read as mIAP act 1.18, hIAP block -100.4, mIAP inh -18.3, hIAP activ 2* and hIAP act confirm 28.4.
COc1ccc(N=C2SC(C(=O)O)CC(=O)N2Cc2ccc(OC)c(OC)c2)cc1 (stereo not given) was read as mIAP act 1, hIAP block 7.9, bIAP activator 1, mIAP inh -0.3, bIAP inh 1.1 and hIAP activ 0.921.
`O=C(NNC(=S)NC(=O)c1ccc(F)cc1)c1ccncc1` gave mIAP act 0.767, hIAP block -112.1, mIAP inh 23.3, hIAP activ 2.12* and hIAP act confirm -55.6.
For COc1ccc(C(=O)COC(=O)C(CCSC)NC(=O)COc2ccccc2)c(OC)c1 (stereo not given) the results were mIAP act 0.943, hIAP block -8.4, mIAP inh 5.7 and hIAP activ 1.08.
